Bioassay records: PubChem, Broad Institute
The sample as a whole holds a higher share of hits than the screen did.
KDM4C inh: KDM4C (human) demethylase inhibition; Q9H3R0; GST-KDM4C 2-372, H3K9me3 peptide, LANCE TR-FRET; inhibition, % at 12.5 µM; hit rate 0.15% among 96,000; AID 720574;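 active = mean replicate inhibition above about 25%, with at least 55% of replicates also reaching it, limit read from the data, passing the limit was not always enough; inconclusive = only one of those two conditions met; inactive = neither condition met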
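Test system – GST-tagged GASC-1 (JMJD2C) catalytic fragment, aa 2-372 · Medium – HEPES buffer, pH 7.5, plus ascorbate · Reagent – H3K9me3 peptide with Fe(II)/2OG · Compound – one test concentration per compound · Timing – 30 min reaction, 60 min detection, RT · Technique – TR-FRET with Eu antibody and ULight streptavidin, EDTA stop · Read-out basis – inhibition from TR-FRET ratio decrease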
IDH1 R132H inh: inhibitors of human IDH1 R132H; O75874; IDH1 R132H reductase, diaphorase/resazurin fluorescence, 60 min; inhibition, % at 10 µM; hit rate 0.18% among 70,000; AID 624101; in the data active = inhibition above about 34%; inconclusive = no clear call, values can overlap the other calls; inactive = below about 11%;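 also: 0% = DMSO and 100% = no enzyme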
Target sequence (O75874 whole entry R132H): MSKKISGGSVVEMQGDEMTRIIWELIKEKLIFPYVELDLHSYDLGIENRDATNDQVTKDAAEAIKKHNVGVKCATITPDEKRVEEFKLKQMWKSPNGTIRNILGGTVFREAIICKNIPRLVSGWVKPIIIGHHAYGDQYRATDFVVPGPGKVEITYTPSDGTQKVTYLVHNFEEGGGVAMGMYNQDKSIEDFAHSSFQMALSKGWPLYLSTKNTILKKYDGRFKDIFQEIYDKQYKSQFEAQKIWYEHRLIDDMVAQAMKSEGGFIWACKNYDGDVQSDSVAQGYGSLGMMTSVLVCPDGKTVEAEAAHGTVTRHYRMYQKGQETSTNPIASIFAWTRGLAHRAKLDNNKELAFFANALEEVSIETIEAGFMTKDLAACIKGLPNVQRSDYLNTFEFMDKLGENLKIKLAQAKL
T cruzi growth-1: T. cruzi proliferation inhibition; T. cruzi beta-gal in NIH3T3, GalScreen luminescence, 90 h; inhibition, % at 8.34 µM; hit rate 5.9% among 77,000; AID 624255;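 active = mean inhibition above about 93%, with at least 55% of replicates each passing it, limit read from the data, passing the limit was not always enough; inconclusive = only one of those two conditions holds; inactive = neither condition holds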
T cruzi growth-2: Trypanosoma cruzi proliferation inhibition; shares compounds with T cruzi growth-1; T. cruzi beta-gal in NIH3T3, GalScreen luminescence, 90 h; inhibition, % at 8.35 µM; hit rate 72% among 5,600;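 active = mean replicate inhibition above about 95% and at least 55% of replicates individually reaching it, limit read from the data; inconclusive = only one of the two criteria is met; inactive = neither criterion is met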
T cruzi growth-3: blocks T. cruzi growth in NIH3T3 host cells. shares compounds with T cruzi growth-1. T. cruzi beta-gal in NIH3T3, GalScreen luminescence, 90 h. inhibition, % at 2.09 µM. hit rate 21% among 5,600;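 active = mean inhibition above about 95%, with at least 55% of replicates also reaching it, limit read from the data; inconclusive = meets just one of the two conditions; inactive = meets neither condition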;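 also: plate controls were neutral control median for no effect and positive control median for full effect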
3T3 cytotox: NIH/3T3 (mouse) viability loss | shares compounds with T cruzi growth-1 | NIH/3T3 viability, CellTiter-Glo ATP luminescence, 90 h | cytotoxicity (signal decrease), % at 8.35 µM | hit rate 14% among 5,600 | AID 651742;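 active = mean signal decrease across replicates above about 35% based on untreated-well scatter, with enough replicates individually passing, limit read from the data; inconclusive = no rule stated though some were filed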;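 also: 0% = median of neutral control wells and 100% = median of positive control wells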
NIH3T3 tox 2: kills mouse NIH/3T3 fibroblasts | shares compounds with T cruzi growth-1 | NIH/3T3 viability, CellTiter-Glo ATP luminescence, 90 h | inhibition, % at 24.9 µM | hit rate 56% among 5,600;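 active = mean loss of cell viability signal at or above a set limit, and enough replicates individually reaching it; inconclusive = meets only the mean limit or only the replicate share; inactive = meets neither condition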;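 also: 0% = median of neutral control wells and 100% = median of positive control wells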
Active calls of the source: *; ? = inconclusive; . = no result given.

SMILES	KDM4C inh	IDH1 R132H inh	T cruzi growth-1	T cruzi growth-2	T cruzi growth-3	3T3 cytotox	NIH3T3 tox 2
COc1ccc(S(=O)(=O)Nc2ccc3c(c2)CC(=O)N([C@H](C)CO)C[C@@H](C)[C@H](CN(C)Cc2ccccc2)O3)cc1	-1.2	-0.2	104.5*	108.9*	99.2*	-4.2	7.3
CC(C)CC#Cc1cnc2c(c1)C(=O)N([C@@H](C)CO)C[C@H](C)[C@@H](CN(C)Cc1ccc3c(c1)OCO3)O2	1.9	-0.8	82.0	.	.	.	.
CC(=O)N1CCCCN2[C@H](C1)[C@@H](c1ccc(-c3ccc(C)cc3)cc1)[C@@H]2CO	-0.5	.	111.0*	38.1	-70.0	8.1	-0.5
COc1ccccc1CNC(=O)C[C@@H]1CC[C@H](NC(=O)CC2CC2)[C@@H](CO)O1	1.4	0.0	10.9	.	.	.	.
Cc1ccc(NC(=O)C(C)NS(=O)(=O)c2ccc(Cl)cc2)cc1Cl (stereo unspecified)	.	-1.0	.	.	.	.	.
CN(C)C(=O)c1ccc(-c2ccc([C@@H]3[C@@H](CO)N4CCCCN(C(=O)C5CCCC5)C[C@H]34)cc2)cc1	.	.	21.5	.	.	.	.
C[C@H](CO)N1C[C@H](C)[C@H](CN(C)S(=O)(=O)c2ccc(C#N)cc2)Oc2ncc(C#Cc3cccc(F)c3)cc2C1=O	-2.2	0.0	10.9	.	.	.	.
CN(C)CCCNC(=O)C[C@H]1C=C[C@H](NS(=O)(=O)c2ccccc2)[C@H](CO)O1	1.0	-0.2	-36.6	.	.	.	.
Cc1noc(C)c1NC(=O)Nc1ccc2c(c1)C(=O)N(C)[C@@H]1CC[C@H](CC(=O)N[C@H]3CCN(Cc4ccccc4)C3)O[C@@H]1CO2	2.0	.	109.1*	27.2	7.6	-4.2	-0.8
COc1cccc(OC)c1/C=N/NC(=O)CCCCCC(=O)NO	.	0.4	.	.	.	.	.
C/C=C/[C@H](CC(=O)N1Cc2ccccc2C[C@H]1CO)[Si](C)(C)c1ccc(OC)cc1	.	-0.6	.	.	.	.	.
CCCNC(=O)N1[C@@H](CO)[C@@H](c2ccccc2)[C@@H]1CNC(=O)c1cccc(F)c1	-1.5	.	122.3*	81.0	-9.5	5.5	39.9*
COc1ccc(OCC(=O)Nc2cc(OC)ccc2NC(=O)c2ccco2)cc1	.	-0.8	.	.	.	.	.
COc1cccc(C#Cc2ccc([C@@H]3[C@@H](C#N)N(C(=O)C4CCCC4)[C@@H]3CO)cc2)c1	-1.8	.	.	.	.	.	.
CCCC#Cc1ccc([C@H]2[C@@H](CO)N(C(=O)C3CCOCC3)[C@H]2C#N)cc1	2.2	.	78.0	.	.	.	.
C[C@H](CO)N1C[C@H](C)[C@H](CN(C)Cc2ccc(Cl)c(Cl)c2)OCCCC[C@H](C)Oc2ccc(NC(=O)Nc3ccccc3)cc2C1=O	0.1	-1.0	69.0	.	.	.	.
Cc1ccc(S(=O)(=O)Nc2ccc3c(c2)C(=O)N([C@@H](C)CO)C[C@@H](C)[C@@H](CN(C)C(=O)NC2CCCCC2)OCCCC[C@@H](C)O3)cc1	-0.7	-0.1	100.9*	98.7*	70.7	-20.9	31.0
Clc1snnc1CN1CCOCC1	.	0.3	.	.	.	.	.
C[C@@H]1CCCCO[C@H](CN(C)S(=O)(=O)c2ccc(Cl)cc2)[C@@H](C)CN([C@@H](C)CO)C(=O)c2cc(NS(=O)(=O)c3cccs3)ccc2O1	-1.3	-3.3	110.4*	113.5*	70.2	6.8	2.8
O=C(C[C@@H]1CC[C@H]2[C@@H](COC[C@H](O)CN2C(=O)Nc2ccc(Cl)c(Cl)c2)O1)NCc1ccccc1	-0.2	.	94.4	.	.	.	.
C[C@H]1CN([C@@H](C)CO)C(=O)Cc2cc(NS(=O)(=O)c3cccs3)ccc2O[C@H]1CN(C)S(=O)(=O)c1ccccc1	-0.5	0.7	23.4	.	.	.	.
C[C@@H]1CCCCO[C@@H](CN(C)C(=O)Nc2ccccc2)[C@H](C)CN([C@@H](C)CO)C(=O)c2cc(N(C)C)ccc2O1	4.9	-1.9	107.3*	70.6	7.9	-5.0	-19.5
CC=Cc1ccc2n(c1=O)C[C@H]1[C@H](CO)[C@@H](C(=O)NCCCN(C)C)[C@@H]2N1C(=O)c1ccccc1 (mixture of isomers)	4.2	.	.	.	.	.	.
